{"source": "ChEMBL document CHEMBL3124867", "about": "“Hepatitis C replication inhibitors that target the viral NS4B protein” (J Med Chem, 2014)", "key": {"Hepatitis C virus [1]": {"test_system": "Hepatitis C virus", "experiment": "Antiviral activity against Hepatitis C virus genotype 1a infected in human HuH7 cells after 48 hrs by luciferase reporter gene assay", "format": "functional, organism-based, Hepacivirus hominis", "conditions": "subtype 1a, Huh-7, 48 h"}, "Hepatitis C virus [2]": {"test_system": "Hepatitis C virus", "experiment": "Antiviral activity against Hepatitis C virus genotype 1b expressing NS4B H94N mutant infected in human HuH7 cells after 48 hrs by luciferase reporter gene assay", "format": "functional, organism-based, Hepacivirus hominis", "conditions": "Huh-7, 48 h"}, "[3]": {"experiment": "Clearance in CD rat at 1 mg/kg, iv by LC/MS/MS analysis", "format": "ADME, organism-based", "design": "dose 1 mg/kg, route intravenous", "conditions": "in vivo", "method_in_brief": "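Intravenous dose of 1 mg/kg in DMSO/20% HP-β-CD (10:90) (n = 4). Clearance, Vdss and t1/2 were derived from the plasma concentration–time profiles.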"}, "Hepatitis C virus [4]": {"test_system": "Hepatitis C virus", "experiment": "Antiviral activity against Hepatitis C virus genotype 1b infected in human HuH7 cells after 48 hrs by luciferase reporter gene assay", "format": "functional, organism-based, Hepacivirus hominis", "conditions": "Huh-7, 48 h"}, "Hepatocyte [5]": {"test_system": "Hepatocyte", "experiment": "Drug metabolism in human hepatocytes assessed as oxidation of the terminal bicyclohexane substituent at 10 uM by LC/MS/MS analysis", "format": "ADME, cell-based"}, "Hepatitis C virus [6]": {"test_system": "Hepatitis C virus", "experiment": "Antiviral activity against Hepatitis C virus genotype 1b expressing NS4B V105M mutant infected in human HuH7 cells after 48 hrs by luciferase reporter gene assay", "format": "functional, organism-based, Hepacivirus hominis", "conditions": "Huh-7, 48 h"}, "Hepatocyte [7]": {"test_system": "Hepatocyte", "experiment": "Drug metabolism in rat hepatocytes assessed as oxidation of the terminal bicyclohexane substituent at 10 uM by LC/MS/MS analysis", "format": "ADME, cell-based"}, "[8]": {"experiment": "Lipophilicity, log D of the compound by chromatographic analysis", "format": "physicochemical", "method_in_brief": "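Lipophilicity was measured chromatographically and reported as ChromLogD; ≥6 replicates.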"}, "[9]": {"experiment": "Displacement of [3H]-3-(1-(3-chloro-6-isopropyl-8-(trifluoromethyl)imidazo[1,2-a]pyridine-2-carbonyl)piperidin-4-yl)oxazolidin-2-one from HCV genotype 1b C-terminal His-tagged NS4B (1 to 261 aa) expressed in baculovirus infected SF9 cells after overnight incubation", "design": "species or system Hepatitis C virus subtype 1b"}, "[10]": {"experiment": "Plasma protein binding in human at 5 uM after 4 hrs by rapid equilibrium dialysis method", "format": "ADME, cell-free", "conditions": "read-out: PPB (converted)"}, "[11]": {"experiment": "Plasma protein binding in beagle dog at 5 uM after 4 hrs by rapid equilibrium dialysis method", "format": "ADME, cell-free, Canis lupus familiaris", "conditions": "read-out: PPB (converted)"}, "[12]": {"experiment": "Aqueous solubility in fasted state simulated intestinal fluid at pH 6.5 by LC/UV analysis", "format": "physicochemical"}, "[13]": {"experiment": "Plasma protein binding in cynomolgus monkey at 5 uM after 4 hrs by rapid equilibrium dialysis method", "format": "ADME, cell-free, Macaca fascicularis", "conditions": "read-out: PPB (converted)"}, "Huh-7": {"test_system": "Huh-7", "experiment": "Cytotoxicity against human HuH7 cells at 50 uM after 2 days by Cell Titer Glo assay", "format": "cell-based", "conditions": "huh-7, 48 h", "method_in_brief": "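Huh7 cells were exposed to compound at 50 μM for 2 days and scored for cellular toxicity.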"}, "Hepatitis C virus [14]": {"test_system": "Hepatitis C virus", "experiment": "Antiviral activity against Hepatitis C virus genotype 1a", "format": "functional, Hepacivirus hominis", "conditions": "subtype 1a"}, "[15]": {"experiment": "Plasma protein binding in CD rat at 5 uM after 4 hrs by rapid equilibrium dialysis method", "format": "ADME, cell-free", "conditions": "read-out: PPB (converted)"}, "Rattus norvegicus": {"species": "Rattus norvegicus", "experiment": "Cardiovascular toxicity in rat after 7 days", "format": "organism-based", "conditions": "in vivo, 168 h"}, "[16]": {"experiment": "AUC (0 to 24 hrs) in CD rat at 300 mg/kg, po by LC/MS/MS analysis", "format": "ADME, organism-based", "design": "time < 24 hr, dose 300 mg/kg, route oral", "conditions": "plasma", "method_in_brief": "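CD rats were given a single oral dose of 300 mg/kg of parent suspension or of prodrug. Plasma was assayed for the parent drug and for uncleaved prodrug.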"}}, "data": [{"compound": "O=C(c1nn2c(C(F)(F)F)cc(C3CC3)cc2c1Cl)N1CCN([C@@H]2C[C@H]3C[C@H]3C2)C(=O)C1", "values": [{"measurement": "EC50", "setting": "Hepatitis C virus [1]", "result": 0.1, "unit": "nM"}, {"measurement": "EC50", "setting": "Hepatitis C virus [2]", "result": 0.7, "unit": "nM"}, {"measurement": "clearance", "setting": "[3]", "result": 70, "unit": "mL/min/kg"}, {"measurement": "EC50", "setting": "Hepatitis C virus [4]", "result": 0.06, "unit": "nM"}, {"measurement": "Stability", "setting": "Hepatocyte [5]", "result": "Unstable"}, {"measurement": "EC50", "setting": "Hepatitis C virus [6]", "result": 2, "unit": "nM"}, {"measurement": "Stability", "setting": "Hepatocyte [7]", "result": "Unstable"}, {"measurement": "chromatographic logD", "setting": "[8]", "result": 6.4}, {"measurement": "IC50", "setting": "[9]", "result": 4, "unit": "nM"}]}, {"compound": "O=C(c1nc2c(C(F)(F)F)cc(C3CC3)cn2c1Cl)N1CCN([C@H]2CC[C@H](O)CC2)C(=O)C1", "values": [{"measurement": "fraction unbound at 4 h, 5 µM", "setting": "[10]", "result": 0.17}, {"measurement": "fraction unbound at 4 h, 5 µM", "setting": "[11]", "result": 0.34}, {"measurement": "solubility", "setting": "[12]", "result": 11, "unit": "µg/mL"}, {"measurement": "EC50", "setting": "Hepatitis C virus [1]", "result": 1, "unit": "nM"}, {"measurement": "EC50", "setting": "Hepatitis C virus [4]", "result": 7, "unit": "nM"}, {"measurement": "fraction unbound at 4 h, 5 µM", "setting": "[13]", "result": 0.23}, {"measurement": "Activity", "setting": "Huh-7", "result": "Non-toxic"}, {"measurement": "EC90", "setting": "Hepatitis C virus [14]", "result": 29, "unit": "nM"}, {"measurement": "fraction unbound at 4 h, 5 µM", "setting": "[15]", "result": 0.2}, {"measurement": "EC50", "setting": "Hepatitis C virus [6]", "result": 730, "unit": "nM"}, {"measurement": "Activity", "setting": "Rattus norvegicus", "result": "Toxic"}, {"measurement": "chromatographic logD", "setting": "[8]", "result": 3.5}, {"measurement": "IC50", "setting": "[9]", "result": 53, "unit": "nM"}, {"measurement": "AUC(0-t) at 24 h", "setting": "[16]", "result": 11300, "unit": "ng·h/mL"}]}]}
